Assay results taken from ChEMBL document CHEMBL1124173, “Enantiomers of 7-(2,3-epoxypropoxy)actinomycin D as dual-action DNA-acting antitumor agents” (J Med Chem, 1988).

Experiments:
Format in all cases: functional, Mus musculus
P388/ADR [1] = experiment: Antitumor activity against P388/ADR cells in ip implanted CDF1 mice, qd 1-9 measured as optimal dose
Summary of the method: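 P388/ADR leukemia implanted ip in CDF1 mice; drugs given ip once daily on days 1-9. Optimal dose recorded alongside median survival time and % increase in median life span of treated dying mice versus controls; survivors counted as >60-day survivors per group of 10.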

P388/ADR [2] = experiment: Antitumor activity measured as Median survival time in days against P388/ADR cells in ip implanted CDF1 mice, qd 1-9
Summary of the method: (§1)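 P388/ADR leukemia, a P388/S subline made resistant to intercalators, implanted ip in CDF1 mice. Drug given ip daily on days 1-9 at optimal dose. Read-out is median survival time of tumor-bearing mice and %ILS of treated dying animals versus controls. Survivors beyond 60 days are counted; 10 mice per group.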

P388/ADR [3] = experiment: Antitumor activity measured as %ILS against P388/ADR cells in ip implanted CDF1 mice, qd 1-9; summary of the method: as §1

## CO[C@@]12[C@H](COC(N)=O)C3=C(C(=O)C(C)=C(N)C3=O)N1C[C@@H]1N[C@@H]12 [MITOMYCIN]
P388/ADR [1]
  Dose: 1 mg/kg
P388/ADR [2]
  MST: 45 days
P388/ADR [3]
  ILS: 400%
